ChEMBL document CHEMBL2040826, “Design, synthesis and antiviral activity of novel pyridazines” (Eur J Med Chem, 2012)

What was measured:
[1] = system: Tobacco mosaic virus; assay: In vivo antiviral activity against TMV assessed as protection effect at 500 ug/ml; format: functional
[2] = system: Tobacco mosaic virus; assay: In vivo antiviral activity against TMV assessed as curative effect at 500 ug/ml; format: functional
[3] = system: Tobacco mosaic virus; assay: In vitro antiviral activity against TMV at 500 ug/ml; format: functional
[4] = system: Tobacco mosaic virus; assay: In vivo antiviral activity against TMV assessed as inactivation effect at 500 ug/ml; format: functional
[5] = Cytotoxicity against human TZM-bl cells at 10 uM after 48 hrs by MTT assay; format: cell-based
[6] = system: Human immunodeficiency virus; assay: Antiviral activity against HIV infected in human TZM-bl cells at 10 uM after 48 hrs by measuring luciferase activity by luminometer analysis; format: functional; settings: Human immunodeficiency virus 1, TZM-bl
Procedure, shortened: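 TZM-bl cells seeded at 10⁴ cells/well; samples (from DMSO stocks) added next day, then pseudotyped HIV; final DMSO 2%. Incubated 48 h at 37 °C in humidified CO₂. Steady-glow luciferase substrate added, lysis 20 min in dark, luminescence read. AZT and MK-0518 as positive controls; expressed as percent inhibition.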

| Structure (SMILES) | Activity [1] [%] | Activity [2] [%] | inhibition at 500 µg/mL [3] [%] | Activity [4] [%] | Activity [5] | inhibition at 10 µM [6] [%] |
| --- | --- | --- | --- | --- | --- | --- |
| COC(=O)c1c(C(F)(F)F)nn(-c2ccccc2)c(=O)c1O | 11.4 | 10.7 | 15.5 | 18.9 | Non-toxic | -0.75 |
| O=c1c(O)cc(C(F)(F)F)nn1-c1ccccc1 | 7.6 | 14.8 | 0 | 0 | Non-toxic | 6.33 |
| COC(=O)c1c(C(F)(F)F)nn(-c2ccccc2)c(=O)c1OC | 19.2 | 12.5 | 20 | 16.5 | Non-toxic | 5.9 |
| O=C(NCc1ccc(F)cc1)c1c(C(F)(F)F)nn(-c2ccccc2)c(=O)c1O | 32.6 | 30.2 | 38.5 | 36.7 | Non-toxic | 27.9 |
| COC(=O)c1c(C(F)(F)F)nn(-c2ccc(F)cc2)c(=O)c1O | – | – | – | – | Non-toxic | 1.3 |
| O=c1c(O)cc(C(F)(F)F)nn1-c1ccc(F)cc1 | – | – | – | – | Non-toxic | -11.6 |
| COC(=O)c1c(C(F)(F)F)nn(-c2ccc(F)cc2)c(=O)c1OC | 11.7 | 18.6 | 22.5 | 7.5 | Non-toxic | 7.34 |
| O=C(NCc1ccc(F)cc1)c1c(C(F)(F)F)nn(-c2ccc(F)cc2)c(=O)c1O | 15.6 | 17.4 | 18.6 | 10.3 | Non-toxic | 19.5 |
| O=C(NCc1ccc(F)cc1)c1c(C(F)(F)F)nn(-c2ccc(F)cc2)c(=O)c1NCc1ccc(F)cc1 | 31.3 | 34 | 28.5 | 30.2 | Non-toxic | 19.5 |
| COC(=O)c1c(C(F)(F)F)nn(Cc2ccc(F)cc2)c(=O)c1OC | 20.2 | 10.3 | 27.5 | 11.2 | Non-toxic | 13.9 |
| O=C(NCc1ccc(F)cc1)c1c(C(F)(F)F)nn(Cc2ccc(F)cc2)c(=O)c1O | 28.3 | 21.7 | 30 | 21.4 | Non-toxic | 29.3 |
| COC(=O)c1c(C(F)(F)F)nn(Cc2ccccn2)c(=O)c1O | 16.7 | 9.3 | 21.3 | 18.3 | Non-toxic | 5.41 |
| COC(=O)c1c(C(F)(F)F)nn(Cc2ccccn2)c(=O)c1OC | 15.2 | 0 | 0 | 0 | Non-toxic | 20.2 |
| O=C(NCc1ccc(F)cc1)c1c(C(F)(F)F)nn(Cc2ccccn2)c(=O)c1O | 18.6 | 7.6 | 10 | 5.2 | Non-toxic | 2.99 |
| COC(=O)c1c(C(F)(F)F)nn(Cc2cccnc2)c(=O)c1OC | – | – | – | – | Non-toxic | 19.5 |
| O=C(NCc1ccc(F)cc1)c1c(C(F)(F)F)nn(Cc2cccnc2)c(=O)c1O | 18.9 | 12.8 | 7.5 | 18.2 | Non-toxic | 7.31 |
| COC(=O)c1c(C(F)(F)F)nn(CC2CCCO2)c(=O)c1OC (stereo unspecified) | 10.3 | 0 | 13.6 | 19.7 | Non-toxic | 9.3 |

| Structure (SMILES) | Activity [1] [%] | Activity [2] [%] | inhibition at 500 µg/mL [3] [%] | Activity [4] [%] | Activity [5] | inhibition at 10 µM [6] [%] |
| --- | --- | --- | --- | --- | --- | --- |
| O=C(NCc1ccc(F)cc1)c1c(C(F)(F)F)nn(CC2CCCO2)c(=O)c1O (stereo unspecified) | 0 | 0 | 0 | 13.2 | Non-toxic | -3.02 |
| COC(=O)c1c(C(F)(F)F)nn(Cc2ccco2)c(=O)c1OC | 0 | 7.2 | 8.5 | 0 | Non-toxic | -3.39 |
| O=C(NCc1ccc(F)cc1)c1c(C(F)(F)F)nn(Cc2ccco2)c(=O)c1O | – | – | – | – | Non-toxic | 13 |
| COC(=O)c1c(C(F)(F)F)nn(Cc2cccs2)c(=O)c1OC | 10 | 19.5 | 12.4 | 15.1 | Non-toxic | 37 |
| O=C(NCc1ccc(F)cc1)c1c(C(F)(F)F)nn(Cc2cccs2)c(=O)c1O | 0 | 14.2 | 0 | 0 | Non-toxic | -7.5 |
| O=C(NCc1ccc(F)cc1)c1c(C(F)(F)F)nn(Cc2cccs2)c(=O)c1NCc1ccc(F)cc1 | 24.7 | 23.6 | 30 | 19.5 | Non-toxic | 12.7 |
| COC(=O)c1c(C(F)(F)F)nn(C)c(=O)c1OC | 20.5 | 26.5 | 25 | 27.3 | Non-toxic | -4 |
| Cn1nc(C(F)(F)F)c(C(=O)NCc2ccc(F)cc2)c(O)c1=O | 32.8 | 28.4 | 19.6 | 25.4 | Non-toxic | -3.5 |
| Cn1nc(C(F)(F)F)c(C(=O)NCc2ccc(F)cc2)c(NCc2ccc(F)cc2)c1=O | 17.5 | 11.3 | 8.6 | 23.9 | Non-toxic | 53.5 |
| COC(=O)c1c(C(F)(F)F)nn(C/C=C/c2ccccc2)c(=O)c1OC | 22.9 | 29.8 | 20.3 | 23.7 | Non-toxic | -19.4 |
| O=C(NCc1ccc(F)cc1)c1c(C(F)(F)F)nn(C/C=C/c2ccccc2)c(=O)c1O | 12.2 | 10.2 | 18.4 | 0 | Non-toxic | -27.2 |
| COC(=O)c1c(C(F)(F)F)nn(C(C)(C)C)c(=O)c1OC | 5.7 | 6.3 | 0 | 0 | Non-toxic | -6.5 |
| CC(C)(C)n1nc(C(F)(F)F)cc(NCc2ccc(F)cc2)c1=O | 30.2 | 20.2 | 26.2 | 15.3 | Non-toxic | 41.9 |
| CC(C)(C)n1nc(C(F)(F)F)cc(O)c1=O | 23.1 | 27.2 | 31.7 | 18.6 | Non-toxic | -11.6 |
| Cc1nnc(C(=O)NC(C)(C)c2nc(C(=O)NCc3ccc(F)cc3)c(O)c(=O)n2C)o1 [RALTEGRAVIR POTASSIUM] | – | – | – | – | – | 95.1 |
| NC(=O)c1ncn([C@@H]2O[C@H](CO)[C@@H](O)[C@H]2O)n1 [RIBAVIRIN] | 39.6 | 32.7 | 38.5 | 34.2 | – | – |
| Cc1cn([C@H]2C[C@H](N=[N+]=[N-])[C@@H](CO)O2)c(=O)[nH]c1=O [ZIDOVUDINE] | – | – | – | – | – | 100 |
